# CHOP inh: inhibitors of CHOP promoter induction, primary screen, cell-based, unfolded protein response, luciferase reporter | CHO-K1 CHOP-promoter luciferase, tunicamycin-induced, 15-18 h | inhibition, % at 10 µM | 220,000 tested, 3.8% active | AID 2732, 2010;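 active = compounds that reduced the stress-induced luciferase reporter signal by more than about 70% of percent inhibition, limit read from the data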;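 note: 0% = tunicamycin plus vehicle and 100% = wells without tunicamycin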
# XBP1 UPR activ: activators of adaptive XBP1 UPR arm, primary screen, cell-based, CHO-XBP1 luciferase reporter, luminescence, uHTS. IRE1-XBP1 UPR activation; percent of tunicamycin response, DMSO as zero. activation, % at 20 µM. 330,000 tested, 0.33% active;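 active = versus positive control, 20 µM dose yields 30% or more activation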;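 note: 100% = tunicamycin at 10 µg/mL and 0% = DMSO only wells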
#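 Material: CHO cell line with stable XBP1 luciferase reporter; schedule: 16-18 h cell attachment at 37 °C, then 6 h compound exposure; signal: glow luminescence from Steady-Glo reagent; medium: serum-containing F12 medium, 10% FBS; benchmarks: tunicamycin 10 µg/mL and vehicle-only wells; read-out: percent activation relative to tunicamycin reference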
# B2AR ag: beta2AR agonists driving receptor internalization, primary screen, cell-based, FAP fluorogen, flow cytometry | Beta-2 adrenergic receptor (Homo sapiens), P07550 | Am2.2-beta2AR cells | response, % (concentration not given with the values) | 340,000 tested, 0.43% active | AID 504454, 2011;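 active = response above a set limit, near 3 SD of response in nonfluorescent compounds, cut at about 42% in these data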
# VLA-4 inh: inhibition in human VLA-4 binding assay, primary screen, VLA-4 allosteric modulator project, MLPCN library, flow cytometry, VLA-4 expressing cells | Integrin alpha-4 (Homo sapiens), P13612 | ligand binding flow cytometry | inhibition, % (about 7 µM as worked out from the volumes in the protocol) | 330,000 tested, 0.2% active | AID 2557, 2010; in the data active = inhibition above about 50%
# Target sequence (P13612 whole entry, looked up): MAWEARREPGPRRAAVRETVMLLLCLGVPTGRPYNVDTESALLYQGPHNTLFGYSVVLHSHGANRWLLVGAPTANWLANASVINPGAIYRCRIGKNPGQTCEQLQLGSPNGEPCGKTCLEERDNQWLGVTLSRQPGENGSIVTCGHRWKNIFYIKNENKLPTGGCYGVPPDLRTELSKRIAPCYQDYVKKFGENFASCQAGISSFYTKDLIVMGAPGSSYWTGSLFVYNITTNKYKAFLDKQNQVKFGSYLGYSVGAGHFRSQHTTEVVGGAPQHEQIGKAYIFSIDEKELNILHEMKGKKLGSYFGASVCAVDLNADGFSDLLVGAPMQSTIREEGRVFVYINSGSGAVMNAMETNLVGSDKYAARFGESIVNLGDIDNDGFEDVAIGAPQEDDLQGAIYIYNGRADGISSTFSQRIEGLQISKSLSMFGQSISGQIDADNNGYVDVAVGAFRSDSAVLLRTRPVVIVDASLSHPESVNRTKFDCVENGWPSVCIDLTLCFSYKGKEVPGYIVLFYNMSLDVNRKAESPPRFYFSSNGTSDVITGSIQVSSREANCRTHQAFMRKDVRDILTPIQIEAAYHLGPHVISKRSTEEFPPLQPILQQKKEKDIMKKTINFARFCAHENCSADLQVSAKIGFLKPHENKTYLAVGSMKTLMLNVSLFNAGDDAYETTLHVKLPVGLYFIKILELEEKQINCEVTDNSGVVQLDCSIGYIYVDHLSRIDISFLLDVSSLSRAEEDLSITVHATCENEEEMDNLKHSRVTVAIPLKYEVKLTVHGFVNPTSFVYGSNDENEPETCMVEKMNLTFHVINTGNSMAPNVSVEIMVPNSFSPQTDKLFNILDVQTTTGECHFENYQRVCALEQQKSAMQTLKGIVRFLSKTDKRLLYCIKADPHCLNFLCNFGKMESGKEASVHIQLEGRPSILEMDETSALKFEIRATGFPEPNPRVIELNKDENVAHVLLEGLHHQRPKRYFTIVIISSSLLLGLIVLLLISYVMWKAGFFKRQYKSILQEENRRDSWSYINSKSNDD
# UPR CHOP act: activators of apoptotic CHOP UPR arm, primary screen, cell-based, CHO-CHOP luciferase reporter, luminescence, uHTS | AID 449763, 2010 | UPR activation; percent of tunicamycin response over DMSO baseline | activation, % at 10 µM | 330,000 tested, 0.34% active;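 active = at 10 µM dose, activation of 40% or more, normalized to positive control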;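 note: 100% = tunicamycin at 10 µg/mL and 0% = DMSO alone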
#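 Assay system: CHO-CHOP cells, stable luciferase reporter of PERK-eIF2a-CHOP signalling / Buffer or medium: F12 plus 10% serum / Compound dosing: one dose, 10 µM in 0.5% DMSO / Times: 6 h compound treatment, 37 °C / Technique: luciferase luminescence / Read-out: % reporter activation, DMSO baseline versus tunicamycin full activation / Benchmarks: tunicamycin and DMSO controls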
# VLA-4 mod pick: retest of VLA-4 allosteric modulators, confirmation, cell-based, cherry-picked plates, U937, HUTS-21 LIBS antibody. shares compounds with VLA-4 inh. U937 cells, HUTS-21 LIBS mAb binding, flow cytometry; LDV ligand present at threefold Kd. inhibition, % at 6.7 µM. 1,300 tested, 2% active. AID 2813, 2010; in the data active = inhibition above about 40%;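 note: 0% = ligand without compound and 100% = no ligand background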
# * marks the source's active call; other numbers are inactive results; nt = no result shown. The sample as a whole holds a higher share of hits than the screen did.
SMILES,CHOP inh,XBP1 UPR activ,B2AR ag,VLA-4 inh,UPR CHOP act,VLA-4 mod pick
CCOc1cccc2sc(N(CCCN(C)C)C(=O)c3ccc(S(=O)(=O)N(C)c4ccccc4)cc3)nc12,17,2,19,1,5,nt
CCN(C[C@H]1N[C@@](Cc2ccccc2)(C(=O)OC)[C@H]2C(=O)N(Cc3ccccc3)C(=O)[C@@H]12)C(=O)c1ccc(F)cc1,nt,-2,8,5,0,2
CN(CC(=O)Nc1ccccc1C(F)(F)F)C(=O)Cn1c(=O)oc2ccccc21,nt,-2,-1,6,1,1
CCc1nnc(NC(=O)OCc2ccccc2)s1,-12,0,-4,57*,2,-1
O=C(CC(=O)N1CCOCC1)N1CCOCC1,nt,nt,-1,nt,nt,nt
CCOc1ccc(C(=O)Nc2cccc(C(=O)O)c2C)cc1Cl,9,-4,-5,12,-9,nt
Cc1cc(Cl)ccc1NC(=O)Cn1cncn1,-12,-3,14,53*,-1,-1
COC(=O)c1c(C)[nH]c(C(=O)C(C)OC(=O)c2ccco2)c1C (stereo unspecified),nt,-3,8,-25,3,9
CC[C@@H]1C=C(C(=O)O)[C@H](c2ccc(C)cc2)N1S(=O)(=O)c1ccc(C)cc1,nt,2,6,36,0,0
COC(=O)CC1C(=O)NCCN1C(=S)Nc1ccccc1Cl (stereo unspecified),-8,2,2,53*,-1,2
CCCOc1cc(C)c(S(=O)(=O)n2ccc(C)n2)cc1C,93*,-5,0,12,2,nt
CCOC(=O)c1c(C)[nH]c(C(=O)COC(=O)c2cnccn2)c1C,nt,-2,-4,10,-2,0
O=C(CSc1ncnc2c1oc1ccccc12)Nc1nccs1,-17,-2,1,0,1,nt
CC(Sc1nnnn1-c1ccccc1)C(=O)Nc1ccc(N2CCN(C)CC2)cc1 (stereo unspecified),nt,-1,-6,102*,1,1
Cc1ccc(-c2nnc(Nc3ccccc3)c3ccccc23)cc1S(=O)(=O)NCC1CCCO1 (stereo unspecified),22,-1,-7,24,4,nt
Cc1ccc(C)c(NC(=O)C(Sc2nc3ccc(C)cc3[nH]2)c2ccccc2)c1 (stereo unspecified),73*,1,5,-12,-1,nt
CCOC(=O)N1CCN(Cc2nc3cc(NC(=O)CC(C)C)ccc3n2CC)CC1,nt,-2,-8,51*,-1,-1
COc1ccc(C)cc1NC(=O)Nc1ccccc1,41,-1,24,50*,1,-4
Cc1nn(C)c(C)c1S(=O)(=O)N(CC(=O)NCc1ccco1)c1ccc(C(C)C)cc1,0,1,nt,64*,-1,7
CC(=O)NN1C(=O)/C(=C2/Sc3ccccc3N2C)SC1=S,nt,7,0,42,4,13
CCOc1cccc2cc(C(N)=O)c(=N)oc12,9,-1,-2,nt,3,nt
COCCN(C(=O)COC(=O)/C=C/c1ccc(Cl)c(Cl)c1)c1c(N)n(Cc2ccccc2)c(=O)[nH]c1=O,nt,nt,11,nt,nt,nt
CC(C)C(NC(=O)c1ccc(F)cc1)C(=O)N1CCN(c2ccccn2)CC1 (stereo unspecified),nt,-3,-4,-2,-2,nt
COc1ccc(Br)cc1CN(C)C(=O)c1ccccc1OCc1c(C)noc1C,nt,-3,11,10,3,nt
CC(C)(C)c1ccc(S(=O)(=O)NNC(=O)c2cc3ccccc3[nH]2)cc1,nt,-1,3,4,6,nt
O=C(Nc1ccc(S(=O)(=O)NC2=NCCCCC2)cc1)c1cc(F)c(F)cc1Cl,nt,0,6,nt,-1,nt
Cc1c(NC(=O)c2cc(C(C)C)on2)c(=O)n(-c2ccccc2)n1C,-36,2,-6,nt,-2,12
Brc1cnc2nc(SCc3nc4ccccc4[nH]3)[nH]c2c1,45,-3,-4,-1,2,nt

# Assay outcomes from PubChem.
